For 5 molecules, Kd and stoichiometry N results are on record in article PMC3583859 (RNA Biology, 2012).

One assay addresses T1, YchF (YchFE.coli) (Escherichia coli, UniProt P0ABU2).
T1 sequence (P0ABU2 1-363): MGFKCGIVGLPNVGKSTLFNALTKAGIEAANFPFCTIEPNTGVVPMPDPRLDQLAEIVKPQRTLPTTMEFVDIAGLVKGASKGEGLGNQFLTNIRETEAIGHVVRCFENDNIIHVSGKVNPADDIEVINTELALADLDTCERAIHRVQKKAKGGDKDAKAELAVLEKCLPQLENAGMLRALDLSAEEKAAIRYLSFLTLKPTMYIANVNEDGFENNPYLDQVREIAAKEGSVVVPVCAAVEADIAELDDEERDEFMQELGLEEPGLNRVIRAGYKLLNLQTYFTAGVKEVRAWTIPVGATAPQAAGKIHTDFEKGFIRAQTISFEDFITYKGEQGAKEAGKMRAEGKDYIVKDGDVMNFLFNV
The assay is described as follows: equilibrium titration, intrinsic tryptophan fluorescence. The assay is classed as binding. In short, it runs like this: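 Purified E. coli YchF in TAKM7 (50 mM Tris-Cl 7.5, 70 mM NH4Cl, 30 mM KCl, 7 mM MgCl2) titrated with nucleotides. Intrinsic fluorescence recorded in a stirred quartz cuvette: excitation 280 nm (2 nm slit), emission 295–400 nm in 1 nm steps (5 nm slits). With triphosphates, scans started immediately without equilibration. Spectra corrected against nucleotide titration into buffer alone.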

For assay [1], the target named is 70S ribosome from E. coli, purified (E. coli). In words: co-sedimentation.

Broadly, the Kd is the concentration at which binding is half-saturated. In the case of `Nc1ncnc2c1ncn2[C@@H]1O[C@H](COP(=O)(O)OP(=O)(O)O)[C@@H](O)[C@H]1O` [ADP], at YchF (YchFE.coli), the dissociation constant (Kd) is 14 ± 5 µM.
The same measure, in the same setting: in the case of `Nc1ncnc2c1ncn2[C@@H]1O[C@H](COP(=O)(O)OP(=O)(O)NP(=O)(O)O)[C@@H](O)[C@H]1O` [ADPNP] it was 9 ± 8 µM.
The molecule `Nc1nc2c(ncn2[C@@H]2O[C@H](COP(=O)(O)OP(=O)(O)OP(=O)(O)O)[C@@H](O)[C@H]2O)c(=O)[nH]1` [GTP] came in with a Kd on YchF (YchFE.coli) of 206 ± 5 µM. This Kd lies about 23-fold higher than the previous one.
Same read-out and setting: in the case of `Nc1nc2c(ncn2[C@@H]2O[C@H](COP(=O)(O)OP(=O)(O)O)[C@@H](O)[C@H]2O)c(=O)[nH]1` [GDP] it was 151 ± 38 µM.

B1: N-terminally His-tagged YchF from Escherichia coli (enzyme)
chain: T1 sequence (P0ABU2 1-363)
In general, stoichiometry N refers to the number of molecules, sites or subunits per partner or assembly. In assay [1], B1 had a Kd of 3.3 µM and a stoichiometry N of 0.3 YchF per 70S.
